According to ChEMBL document CHEMBL3407478, “Development of a series of aryl pyrimidine kynurenine monooxygenase inhibitors as potential therapeutic agents for the treatment of Huntington's disease” (J Med Chem, 2015):
Calls of active or inactive are those of the source. The calls are words filed in the database; no cut-off is given here.

Legend:
[1] = Aqueous solubility of the compound; assay type: physicochemical
[2] = Permeability from apical to basolateral side in human Caco2 cells; assay type: ADME, cell-based; conditions: Caco-2, read-out: permeability
Plasma [3] = assay: Dose normalized AUC (0 to infinity) in Sprague-Dawley rat plasma at 6.2 mg equivalents/kg, iv; assay type: ADME, cell-free
[4] = MRT in Sprague-Dawley rat plasma at 6.2 mg equivalents/kg, iv; assay type: ADME, cell-free
Procedure, shortened: (§1)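 Nonfasted male Sprague-Dawley rats (300−370 g). Single iv tail-vein dose of 6.2 mg equiv/kg (1.24 mg equiv/mL in DMSO:PEG400:water 10:40:50) or oral gavage of 12 mg equiv/kg (1.20 mg equiv/mL in 10% hydroxypropyl-β-cyclodextrin). Terminal bleeds under isoflurane (N = 3) at 0.083−24 h; heparin plasma; tissues snap-frozen.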

Plasma [5] = assay: Dose normalized AUC (0 to infinity) in Sprague-Dawley rat plasma at 12 mg equivalents/kg, po; assay type: ADME, cell-free
Plasma [6] = assay: Dose normalized Cmax in Sprague-Dawley rat plasma at 12 mg equivalents/kg, po after 1 hr; assay type: ADME, organism-based; conditions: in vivo
[7] = Tmax in Sprague-Dawley rat plasma at 12 mg equivalents/kg, po; assay type: ADME, cell-free; procedure, shortened: as §1
[8] = Tmax in Sprague-Dawley rat brain at 6.2 mg equivalents/kg, iv; assay type: ADME, tissue-based; procedure, shortened: as §1
Brain [9] = assay: Dose normalized AUC (0 to infinity) in Sprague-Dawley rat brain at 12 mg equivalents/kg, po; assay type: ADME, tissue-based; conditions: in vivo
Brain [10] = assay: Dose normalized Cmax in Sprague-Dawley rat brain at 12 mg equivalents/kg, po; assay type: ADME, tissue-based; conditions: in vivo
[11] = Tmax in Sprague-Dawley rat brain at 12 mg equivalents/kg, po; assay type: ADME, tissue-based; procedure, shortened: as §1
[12] = Half life in Sprague-Dawley rat brain at 12 mg equivalents/kg, po; assay type: ADME, tissue-based
Plasma [13] = assay: Dose normalized AUC (0 to infinity) in Sprague-Dawley rat plasma at 10 mg equivalents/kg, po after 0.25 to 12 hrs; assay type: ADME, organism-based; conditions: in vivo
Procedure, shortened: (§2)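 Male Sprague-Dawley rats given a single oral dose of 10 mg equiv/kg as a 2 mg equiv/mL solution in 10% hydroxypropyl-β-cyclodextrin. Plasma, liver, kidney, cortex, striatum and CSF levels were measured from 0.25 to 12 h. Brain tissue was taken from nonperfused brains. CSF AUCN covers 0–8 h because the elimination phase was undefined.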

Cortex [14] = assay: Dose normalized AUC (0 to infinity) in Sprague-Dawley rat cortex at 10 mg equivalents/kg, po after 0.25 to 12 hrs; assay type: ADME, organism-based; conditions: in vivo; procedure, shortened: as §2
Cortex [15] = assay: Dose normalized Cmax in Sprague-Dawley rat cortex at 10 mg equivalents/kg, po after 0.25 to 12 hrs; assay type: ADME, organism-based; conditions: in vivo; procedure, shortened: as §2
Striatum [16] = assay: Dose normalized AUC (0 to infinity) in Sprague-Dawley rat striatum at 10 mg equivalents/kg, po after 0.25 to 12 hrs; assay type: ADME, organism-based; conditions: in vivo; procedure, shortened: as §2
Striatum [17] = assay: Dose normalized Cmax in Sprague-Dawley rat striatum at 10 mg equivalents/kg, po after 0.25 to 12 hrs; assay type: ADME, organism-based; conditions: in vivo; procedure, shortened: as §2
[18] = Tmax in Sprague-Dawley rat striatum at 10 mg equivalents/kg, po after 0.25 to 12 hrs; assay type: ADME, organism-based
Procedure, shortened: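 Fed male Sprague-Dawley rats given a single oral dose of 10 mg equiv/kg as 2 mg equiv/mL in 10% hydroxypropyl-β-cyclodextrin. Plasma, CSF, kidney, liver, and cortex and striatum from nonperfused brains sampled from 0.25 to 12 h.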

[19] = Half life in Sprague-Dawley rat striatum at 10 mg equivalents/kg, po after 0.25 to 12 hrs; assay type: ADME, organism-based; procedure, shortened: as §2
Kidney = assay: Dose normalized Cmax in Sprague-Dawley rat kidney at 10 mg equivalents/kg, po after 0.25 to 12 hrs; assay type: ADME, organism-based; conditions: in vivo; procedure, shortened: as §2
[20] = Half life in Sprague-Dawley rat kidney at 10 mg equivalents/kg, po after 0.25 to 12 hrs; assay type: ADME, organism-based; procedure, shortened: as §2
Liver [21] = assay: Dose normalized AUC (0 to infinity) in Sprague-Dawley rat liver at 10 mg equivalents/kg, po after 0.25 to 12 hrs; assay type: ADME, organism-based; conditions: in vivo; procedure, shortened: as §2
Liver [22] = assay: Dose normalized Cmax in Sprague-Dawley rat liver at 10 mg equivalents/kg, po after 0.25 to 12 hrs; assay type: ADME, organism-based; conditions: in vivo; procedure, shortened: as §2
[23] = Half life in Sprague-Dawley rat liver at 10 mg equivalents/kg, po after 0.25 to 12 hrs; assay type: ADME, organism-based; procedure, shortened: as §2
Brain [24] = assay: Dose normalized AUC (0 to infinity) in wild-type FVB/N mouse brain at 5 mg equivalents/kg, iv by LC-MS/MS analysis; assay type: ADME, organism-based; conditions: in vivo
Procedure, shortened: (§3)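 Male mice given a single 5 mg equiv/kg iv bolus: FVB wild type, Bcrp(−/−), Mdr1a/b(−/−) and Mdr1a/b(−/−)/Bcrp(−/−). Brain and plasma concentration–time profiles were used to derive dose-normalized AUC (0–infinity).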

Plasma [25] = assay: Dose normalized AUC (0 to infinity) in BCRP knock out FVB/N mouse plasma at 5 mg equivalents/kg, iv by LC-MS/MS analysis; assay type: ADME, organism-based; conditions: in vivo; procedure, shortened: as §3
Brain [26] = assay: Dose normalized AUC (0 to infinity) in BCRP knock out FVB/N mouse brain at 5 mg equivalents/kg, iv by LC-MS/MS analysis; assay type: ADME, organism-based; conditions: in vivo; procedure, shortened: as §3
Brain [27] = assay: Dose normalized AUC (0 to infinity) in BCRP and MDR1a knock out FVB/N mouse brain at 5 mg equivalents/kg, iv by LC-MS/MS analysis; assay type: ADME, organism-based; conditions: in vivo; procedure, shortened: as §3
[28] = Fraction unbound in rat plasma; assay type: ADME, cell-free
[29] = Fraction unbound in mouse plasma; assay type: ADME, cell-free
Rattus norvegicus [30] = assay: Inhibition of KMO in Sprague-Dawley rat plasma assessed as time duration for elevation in kynurenic acid plasma level at 10 mg/kg, po by […] analysis; assay type: functional
Procedure, shortened: (§4)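 Sprague-Dawley rats given a single 10 mg/kg oral dose. KYN, 3-HK, KYNA and AA were quantified in plasma by LC-MS/MS at multiple time points.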

Rattus norvegicus [31] = assay: Inhibition of KMO in Sprague-Dawley rat plasma assessed as time duration for elevation in anthranilic acid plasma level at 10 mg/kg, po by […] analysis; assay type: functional; procedure, shortened: as §4
Rattus norvegicus [32] = assay: Inhibition of KMO in Sprague-Dawley rat plasma assessed as time duration for reduction in 3-HK plasma level at 10 mg/kg, po by […] analysis; assay type: functional; procedure, shortened: as §4
[33] = AUC (0 to 240 mins) in Sprague-Dawley rat striatal extracellular fluid at 10 mg/kg, po by […] analysis; assay type: ADME, organism-based; parameters: time < 4 hr, dose 10 mg/kg, route oral
Procedure, shortened: (§5)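 Freely moving Sprague-Dawley rats given 10 mg/kg po, with a microdialysis probe implanted in the striatum. Dialysate was sampled over 0–240 min for free compound and for KYN, KYNA, AA and 3-HK, quantified by LC-MS/MS. Metabolite changes were compared with t = 0 min by 2-way ANOVA.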

Rattus norvegicus [34] = assay: Inhibition of KMO in Sprague-Dawley rat brain assessed as time duration for elevation in kynurenine plasma level at 10 mg/kg, po by […] analysis; assay type: functional
Rattus norvegicus [35] = assay: Inhibition of KMO in Sprague-Dawley rat striatum brain microdialysate assessed as time duration for elevation in kynurenic acid level at 10 mg/kg, po by […] analysis; assay type: functional; procedure, shortened: as §5
Rattus norvegicus [36] = assay: Inhibition of KMO in po dosed Sprague-Dawley rat plasma assessed as reduction in 3-hydroxykynurenice acid plasma level by […] analysis; assay type: functional, organism-based

solubility [1]: > 1000 µg/mL
Papp A→B [2]: 18.7 ×10⁻⁶ cm/s
AUC/dose (Plasma [3]): 12 µM·kg·h/mg
MRT [4]: 1.1 h
AUC/dose (Plasma [5]): 7.6 µM·kg·h/mg
Cmax/dose (Plasma [6]): 1.9 µM·kg/mg
Tmax [7]: 1 h
Tmax [8]: 4.98 min
AUC/dose (Brain [9]): 0.12 µM·kg·h/mg
Cmax/dose (Brain [10]): 0.035 µM·kg/mg
Tmax [11]: 1 h
half-life [12]: 1.7 h
AUC/dose (Plasma [13]): 5.3 µM·kg·h/mg
AUC/dose (Cortex [14]): 0.056 µM·kg·h/mg
Cmax/dose (Cortex [15]): 0.03 µM·kg/mg
AUC/dose (Striatum [16]): 0.1 µM·kg·h/mg
Cmax/dose (Striatum [17]): 0.047 µM·kg/mg
Tmax [18]: 0.5 h
half-life [19]: 2.3 h
Cmax/dose (Kidney): 26 µM·kg/mg
half-life [20]: 2 h
AUC/dose (Liver [21]): 20 µM·kg·h/mg
Cmax/dose (Liver [22]): 9.3 µM·kg/mg
half-life [23]: 2.5 h
AUC/dose (Brain [24]): 0.066 µM·kg·h/mg
AUC/dose (Plasma [25]): 3.6 µM·kg·h/mg
AUC/dose (Brain [26]): 0.17 µM·kg·h/mg
AUC/dose (Brain [27]): 0.23 µM·kg·h/mg
fraction unbound [28]: 0.05
fraction unbound [29]: 0.036
AUC(0-t) at 4 h [33]: 0.066 µM·h
Compound: O=C(O)c1cc(-c2ccc(OC3CC3)c(Cl)c2)ncn1
Time (Rattus norvegicus [30]): 8 h
Time (Rattus norvegicus [31]): 8 h
Time (Rattus norvegicus [32]): 8 h
Time (Rattus norvegicus [34]): >=4 hr
Time (Rattus norvegicus [35]): 60 min
inhibition (Rattus norvegicus [36]): Active
